Data reported in ChEMBL document CHEMBL1134284, “The biological effects of structural variation at the meta position of the aromatic rings and at the end of the alkenyl chain in the alkenyldiarylmethane series of non-nucleoside reverse transcriptase inhibitors” (J Med Chem, 2001).

Key:
[1] = system: Human immunodeficiency virus type 1 (RF/HAT ISOLATE); test: Inhibitory concentration for cytopathicity of HIV-1RF in CEM-SS cells; assay type: functional, organism-based; conditions: Human immunodeficiency virus 1, RF
How it was run: (§1)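 CEM-SS cells kept in RPMI 1640 with 10% heat-inactivated FBS, 2 mM glutamine, penicillin/streptomycin. Microtiter assay with cytopathic HIV-1 RF, or mock infection for toxicity. Viability read by MTS/phenazine ethosulfate reduction (absorbance 490 nm) 6 days after infection. […] Triplicate.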

[2] = Ratio of CC50/EC50 was determined; assay type: cell-based; conditions: human, CEM-SS cells; read-out: TI
How it was run: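 HIV-1 RF–infected CEM-SS cells (RPMI 1640, 10% heat-inactivated FBS, 2 mM glutamine, penicillin/streptomycin), plus mock-infected CEM-SS in parallel. Cell killing and viability were read by MTS/phenazine ethosulfate reduction at 490 nm 6 days after infection. […] Index = CC50 ÷ EC50. Triplicate tests.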

CEM-SS [3] = test: Concentration required for cytotoxicity against mock infected CEM-SS cells; assay type: functional; conditions: Homo sapiens; how it was run: as §1
[4] = target: Human immunodeficiency virus type 1 reverse transcriptase (Human immunodeficiency virus 1, UniProt Q72547); test: Inhibitory activity against HIV-1 Reverse Transcriptase with rCdG as the template primer
How it was run: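 Cell-free assay with purified recombinant HIV-1 RT (p66/p51 dimer). Activity measured as [32P]GTP incorporation into the poly(rC)/oligo(dG) homopolymer template/primer. IC50 is reported as inhibition of enzyme activity.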

CEM-SS [5] = test: Inhibitory concentration for cytopathicity of HIV-1RF in CEM-SS cells; Not active; assay type: functional, cell-based, Homo sapiens; how it was run: as §1

Structure (SMILES) | EC50 [1] | selectivity ratio [2] | CC50 (CEM-SS [3]) | IC50 [4] | EC50 (CEM-SS [5])
CCCOC(=O)CCCC=C(c1cc(C)c(OC)c(C(=O)OC)c1)c1cc(C)c(OC)c(C(=O)OC)c1 | 1.29 µM | 4.2 | 5.4 µM | 29.7 µM | 
COC(=O)c1cc(C(=CCCCc2ccccc2)c2cc(Cl)c(OC)c(C(=O)OC)c2)cc(Cl)c1OC | 1.7 µM | > 43 | > 200 µM | > 100 µM | 
C#CCCCC=C(c1cc(Cl)c(OC)c(C(=O)OC)c1)c1cc(Cl)c(OC)c(C(=O)OC)c1 | 1.3 µM | 33 | 42.7 µM |  | 
C=CCCCC=C(c1cc(Br)c(OC)c(C(=O)OC)c1)c1cc(Br)c(OC)c(C(=O)OC)c1 | 8.2 µM | > 24 | > 200 µM | 99 µM | 
COC(=O)c1cc(C(=CCCCc2ccccc2)c2cc(Br)c(OC)c(C(=O)OC)c2)cc(Br)c1OC | 13.1 µM | > 15 | > 200 µM | > 100 µM | 
C=CCCCC=C(c1cc(Cl)c(OC)c(C(=O)OC)c1)c1cc(Cl)c(OC)c(C(=O)OC)c1 | 13 µM | > 15 | > 200 µM | 258 µM | 
CCCCCC=C(c1cc(Cl)c(OC)c(C(=O)OC)c1)c1cc(Cl)c(OC)c(C(=O)OC)c1 | 16 µM | > 1.8 | > 29.1 µM |  | 
COC(=O)CCCC=C(c1cc(C(=O)OC)c(OC)c(C(F)(F)F)c1)c1cc(C(=O)OC)c(OC)c(C(F)(F)F)c1 | 14.3 µM | 1.2 | 17.2 µM | > 200 µM | 
COC(=O)NCCC=C(c1cc(C)c(OC)c(C(=O)OC)c1)c1cc(C)c(OC)c(C(=O)OC)c1 | 0.21 µM | 59 | 12.4 µM | 4.93 µM | 
COC(=O)c1cc(C(=CCCCC(=O)N(C)C)c2cc(C)c(OC)c(C(=O)OC)c2)cc(C)c1OC | 1.51 µM | 4.91 | 7.4 µM | 5.65 µM | 
COC(=O)c1cc(C(=CCCCC(=O)OCC[Si](C)(C)C)c2cc(C)c(OC)c(C(=O)OC)c2)cc(C)c1OC | 95.4 µM | > 2.1 | > 200 µM | > 100 µM | 
COC(=O)c1cc(C(=CCCCSC)c2cc(Cl)c(OC)c(C(=O)OC)c2)cc(Cl)c1OC | 5.31 µM | > 3.77 | > 20 µM | > 100 µM | 
CCCCCC=C(c1cc(F)c(OC)c(C(=O)OC)c1)c1cc(F)c(OC)c(C(=O)OC)c1 |  |  | 13.4 µM |  | 
CCOC(=O)CCCC=C(c1cc(C)c(OC)c(C(=O)OC)c1)c1cc(C)c(OC)c(C(=O)OC)c1 | 0.03 µM | 297 | 8.91 µM | 0.181 µM | 
CCNC(=O)NCCC=C(c1cc(Cl)c(OC)c(C(=O)OC)c1)c1cc(Cl)c(OC)c(C(=O)OC)c1 |  |  | 14.6 µM | > 100 µM | Not Active
COC(=O)c1cc(C(=CCCN2CCOC2=O)c2cc(Br)c(OC)c(C(=O)OC)c2)cc(Br)c1OC | 0.02 µM | 104 | 1.95 µM | 0.499 µM | 
COC(=O)NCCC=C(c1cc(Br)c(OC)c(C(=O)OC)c1)c1cc(Br)c(OC)c(C(=O)OC)c1 | 0.2 µM | 40.5 | 8.1 µM | 2.39 µM | 
COC(=O)c1cc(C(=CCCC[S+](C)[O-])c2cc(Cl)c(OC)c(C(=O)OC)c2)cc(Cl)c1OC (stereo not drawn) | 11.7 µM | 3.15 | 36.9 µM |  | 
COC(=O)c1cc(C(=CCCN2CCOC2=O)c2cc(Cl)c(OC)c(C(=O)OC)c2)cc(Cl)c1OC | 2.15 µM | 6.02 | 13 µM | 9.47 µM | 
CCCCCC=C(c1cc(C(=O)OC)c(OC)c(C(F)(F)F)c1)c1cc(C(=O)OC)c(OC)c(C(F)(F)F)c1 |  |  | 106 µM |  | Not Active

Structure (SMILES) | EC50 [1] | selectivity ratio [2] | CC50 (CEM-SS [3]) | IC50 [4] | EC50 (CEM-SS [5])
COC(=O)c1cc(C(=CCCCC(=O)N(C)C)c2cc(Cl)c(OC)c(C(=O)OC)c2)cc(Cl)c1OC | 0.38 µM | 6.94 | 2.65 µM | 0.687 µM | 
COC(=O)c1cc(C(=CCCNC(=O)OCC(C)C)c2cc(C)c(OC)c(C(=O)OC)c2)cc(C)c1OC | 0.76 µM | 6.73 | 5.13 µM | 2.95 µM | 
COC(=O)NCCC=C(c1cc(Cl)c(OC)c(C(=O)OC)c1)c1cc(Cl)c(OC)c(C(=O)OC)c1 | 1.22 µM | 10.2 | 12.4 µM | 4.43 µM | 
COC(=O)c1cc(C(=CCCCC(=O)OC(C)C)c2cc(Cl)c(OC)c(C(=O)OC)c2)cc(Cl)c1OC | 0.84 µM | 42.9 | 36.1 µM | > 100 µM | 
CCOC(=O)NCCC=C(c1cc(C)c(OC)c(C(=O)OC)c1)c1cc(C)c(OC)c(C(=O)OC)c1 | 0.67 µM | 5.34 | 3.59 µM | 0.016 µM | 
COC(=O)c1cc(C(=CCCCS(C)(=O)=O)c2cc(Cl)c(OC)c(C(=O)OC)c2)cc(Cl)c1OC |  |  | 14.9 µM |  | Not Active
COC(=O)CCCC=C(c1cc(F)c(OC)c(C(=O)OC)c1)c1cc(F)c(OC)c(C(=O)OC)c1 | 1.9 µM | 36 | 68.3 µM |  | 
COC(=O)c1cc(C(=CCCCC(=O)SC)c2cc(Cl)c(OC)c(C(=O)OC)c2)cc(Cl)c1OC | 2.42 µM | 5.15 | 12.5 µM |  | 
COC(=O)c1cc(C(=CCCCC(=O)N2CCCCC2)c2cc(C)c(OC)c(C(=O)OC)c2)cc(C)c1OC | 5.37 µM | 2.74 | 14.7 µM | 7.12 µM | 
CCCCCC=C(c1cc(I)c(OC)c(C(=O)OC)c1)c1cc(I)c(OC)c(C(=O)OC)c1 |  |  | > 316 µM |  | 
CCCOC(=O)CCCC=C(c1cc(Br)c(OC)c(C(=O)OC)c1)c1cc(Br)c(OC)c(C(=O)OC)c1 | 1.14 µM | > 17.5 | > 20 µM | 9.15 µM | 
COC(=O)c1cc(C(=CCCCC(=O)OC(C)C)c2cc(Br)c(OC)c(C(=O)OC)c2)cc(Br)c1OC | 4.33 µM | 3.79 | 16.4 µM | 70.8 µM | 
C#CCCCC=C(c1cc(Br)c(OC)c(C(=O)OC)c1)c1cc(Br)c(OC)c(C(=O)OC)c1 | 4.7 µM | > 43 | > 200 µM | 6 µM | 
CCCOC(=O)CCCC=C(c1cc(Cl)c(OC)c(C(=O)OC)c1)c1cc(Cl)c(OC)c(C(=O)OC)c1 | 1.29 µM | 10.8 | 13.9 µM | 8.3 µM | 
CCOC(=O)NCCC=C(c1cc(Cl)c(OC)c(C(=O)OC)c1)c1cc(Cl)c(OC)c(C(=O)OC)c1 | 0.71 µM | 17.2 | 12.2 µM | 1.93 µM | 
CCCCCC=C(c1cc(C)c(OC)c(C(=O)OC)c1)c1cc(C)c(OC)c(C(=O)OC)c1 | 6.8 µM | 2.5 | 17.2 µM | 1 µM | 
COC(=O)c1cc(C(=CCCCC(OC)OC)c2cc(Cl)c(OC)c(C(=O)OC)c2)cc(Cl)c1OC |  |  | 18.1 µM | > 100 µM | 
CCSC(=O)CCCC=C(c1cc(Cl)c(OC)c(C(=O)OC)c1)c1cc(Cl)c(OC)c(C(=O)OC)c1 | 3.95 µM | 3.2 | 12.6 µM |  | 
COC(=O)CCCC=C(c1cc(C)c(OC)c(C(=O)OC)c1)c1cc(C)c(OC)c(C(=O)OC)c1 | 0.25 µM | 24 | 6 µM | < 1 µM | 
CCCCCC=C(c1ccc(OC)c(C(=O)OC)c1)c1ccc(OC)c(C(=O)OC)c1 |  |  | 14 µM |  | 
